The results in this text go back to ChEMBL document CHEMBL4130469, “C-Methylated Flavonoid Glycosides from Pentarhizidium orientale Rhizomes and Their Inhibitory Effects on the H1N1 Influenza Virus” (J Nat Prod, 2017).

One series deals with Influenza A virus. The series can be described thus: Antiviral activity against Influenza A virus (A/PR/8/34 (H1N1)) infected in MDCK cells assessed as reduction in virus-induced cytopathic effect after 3 days by MTT assay. The format is functional, organism-based. Particulars: A/Puerto Rico/8/1934(H1N1), 72 h. In short, it runs like this:
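MDCK cells grown in DMEM with 10% FBS at 37 °C and 5% CO2, seeded at 1 × 10^5 cells/well, and cultured 24 h. Infected 2 h in DMEM with 0.15 μg/mL trypsin and 5 μg/mL BSA, then given DMEM with 10 μg/mL trypsin and a range of compound concentrations, in triplicate. After 3 days, MTT (2 mg/mL) added for 4 h at 37 °C; formazan dissolved in DMSO, A550 read; EC50.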

Series [1] can be described thus: Cytotoxicity against MDCK cells after 2 days by MTT assay. The format is cell-based, Canis lupus familiaris. As to conditions: dog. The essentials:
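Uninfected MDCK cells seeded at 1 × 10^5 cells/well and grown 24 h. Washed with PBS, then exposed to graded compound concentrations in fresh DMEM, each in triplicate, for 2 days. Viability by MTT (2 mg/mL), 4 h further incubation; CC50.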

For series [2], the target named is Neuraminidase (Influenza A virus (A/Puerto Rico/8/1934(H1N1)), UniProt P03468). Description: Inhibition of neuraminidase activity in Influenza A virus (A/PR/8/34 (H1N1)) infected in MDCK cells using 4-MU-NANA as substrate pretreated for 30 mins followed by substrate addition measured after 2 hrs by fluorescence assay. The series is classed as cell-based.
A short description of series [3]: Inhibition of neuraminidase activity in H9N2 A/chicken/Korea/01210/2001 infected in MDCK cells using 4-MU-NANA as substrate pretreated for 30 mins followed by substrate addition measured after 2 hrs by fluorescence assay. The series is classed as cell-based, H9N2 subtype. Particulars: Influenza A virus, A/chicken/Korea/01210/2001, MDCK.

Structures are written as SMILES.

Chain of Neuraminidase (Influenza A virus (A/Puerto Rico/8/1934(H1N1)), UniProt P03468) (P03468 whole entry): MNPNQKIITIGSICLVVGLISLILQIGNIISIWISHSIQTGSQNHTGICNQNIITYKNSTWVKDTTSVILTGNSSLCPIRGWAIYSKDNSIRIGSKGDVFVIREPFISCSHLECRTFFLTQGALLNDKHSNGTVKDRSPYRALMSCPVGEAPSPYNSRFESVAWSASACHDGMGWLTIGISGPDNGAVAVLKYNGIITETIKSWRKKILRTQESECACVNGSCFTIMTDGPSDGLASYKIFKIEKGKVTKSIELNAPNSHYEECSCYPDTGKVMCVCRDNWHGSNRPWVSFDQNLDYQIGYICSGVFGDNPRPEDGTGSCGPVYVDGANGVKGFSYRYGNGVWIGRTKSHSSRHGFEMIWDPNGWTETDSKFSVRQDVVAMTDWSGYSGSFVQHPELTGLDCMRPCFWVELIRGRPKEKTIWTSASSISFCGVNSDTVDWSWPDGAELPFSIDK

Turning to `COc1cc(O)cc([C@@H]2CC(=O)c3c(O)c(C)c(O)c(C)c3O2)c1`, the EC50 with Influenza A virus was found to be 21.4 µM. The compound further registered a CC50 at 48 h in series [1] of over 100 µM. The IC50 was determined as 24.4 µM in series [2] and 23.1 µM in series [3].

Turning to `CCOC(=O)C1=C[C@@H](OC(CC)CC)[C@H](NC(C)=O)[C@@H](N)C1` [OSELTAMIVIR], in the series with Influenza A virus, the concentration for a half-maximal effect (EC50) came out at 0.6 µM. Further, in series [3], the IC50 was 0.0191 µM.

Take `COc1ccc(O)c([C@@H]2CC(=O)c3c(O)c(C)c(O)c(C)c3O2)c1`: the EC50 with Influenza A virus turned out to be 23 µM. Also, the CC50 at 48 h in series [1] was over 100 µM. Besides, the IC50 in series [2] stood at 24.5 µM; in series [3], 24.6 µM.

Turning to `Cc1c(O)c(C)c2c(c1O)C(=O)C[C@@H](c1ccccc1O)O2`, the EC50 in the series with Influenza A virus turned out to be 22.9 µM. This compound also returned a 50% cytotoxic concentration (CC50) at 48 h in series [1] of over 100 µM. The IC50 amounted to 23.9 µM in series [2] and 24.1 µM in series [3].

Regarding `Cc1c(O)c(C)c2c(c1O)C(=O)C[C@@H](c1ccccc1)O2` [DEMETHOXYMATTEUCINOL], the EC50 in the series with Influenza A virus came out at 30.7 µM. In addition, the CC50 at 48 h in series [1] stood at 77.6 µM. Besides, the 50% inhibitory concentration (IC50) in series [2] turned out to be 30.3 µM; in series [3], 31.3 µM.

As for `COc1ccc([C@@H]2CC(=O)c3c(O)c(C)c(O)c(C)c3O2)cc1`, the EC50 with Influenza A virus was found to be 26.9 µM. The CC50 at 48 h in series [1] is over 100 µM. Further, the IC50 was determined as 25.2 µM in series [2] and 27.2 µM in series [3].
